Most compounds without a hit are left out; they make up all but 2.7% or so of the library.
NadD inh: blocks S. aureus nicotinate mononucleotide adenylyltransferase. purified NadD enzyme, colorimetric absorbance read-out. inhibition, % at 20 µM. 0.78% of 360,000 active; in the data active = inhibition above about 26%
HNF4A DNA FP: change in binding of human HNF4 alpha to DNA; P41235; HNF4a-FITC DNA binding, fluorescence polarization, 1 h; 0.3% of 360,000 active; activity change, % at 10 µM; AID 1224865; in the data active = activity change above about 30%, passing the limit was not always enough
PP1 counter: PP1-alpha (human) inhibition in PP5 counter-screen; P62136; purified PP1alpha, OMFP fluorescence; inhibition, % at 6.7 µM; 0.9% of 320,000 active;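 active = inhibition above the mean inhibition of all tested compounds plus 3 SD, computed separately for each screening campaign, cut at about 15% in these data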
Target sequence (P62136 whole entry, looked up): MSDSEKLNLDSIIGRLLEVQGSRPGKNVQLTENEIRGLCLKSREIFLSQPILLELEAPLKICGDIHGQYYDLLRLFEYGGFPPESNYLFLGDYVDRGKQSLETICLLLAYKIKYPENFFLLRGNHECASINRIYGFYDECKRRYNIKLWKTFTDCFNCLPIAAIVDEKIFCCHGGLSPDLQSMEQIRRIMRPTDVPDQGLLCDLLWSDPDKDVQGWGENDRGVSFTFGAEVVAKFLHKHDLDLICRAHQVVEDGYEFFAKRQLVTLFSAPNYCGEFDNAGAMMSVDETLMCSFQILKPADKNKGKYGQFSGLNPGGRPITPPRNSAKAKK
CSN inh: inhibitors of human CSN-mediated cullin deneddylation; Q92905; Purified CSN, SCF-Nedd8-OG deneddylation, fluorescence polarization; inhibition, % at 12.5 µM; 0.38% of 360,000 active; AID 651999;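 active = pattern-corrected inhibition above about 35%, with an unprinted fluorescence ratio check between 0.5 and 1.5, limit read from the data, passing the limit was not always enough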
Target sequence (Q92905 whole entry, looked up, one chain of several): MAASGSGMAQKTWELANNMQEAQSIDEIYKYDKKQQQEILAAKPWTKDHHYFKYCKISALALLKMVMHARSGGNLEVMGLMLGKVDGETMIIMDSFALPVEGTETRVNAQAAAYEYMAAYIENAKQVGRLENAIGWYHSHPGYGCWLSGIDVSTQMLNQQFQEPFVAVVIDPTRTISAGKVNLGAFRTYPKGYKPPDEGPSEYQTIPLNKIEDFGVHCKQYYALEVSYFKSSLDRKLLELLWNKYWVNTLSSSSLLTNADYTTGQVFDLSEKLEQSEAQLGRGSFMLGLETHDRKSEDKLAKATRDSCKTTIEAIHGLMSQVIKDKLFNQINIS
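Assay system: Purified human Csn5 enzyme expressed in HEK293T cells | Amount: Enzyme 0.24 nM | Measured by: Fluorescence polarization readout | Medium: Tris/NaCl/DTT buffer, pH 7.5 | Compound dosing: One concentration, 12.5 µM, 0.25% DMSO | Times: 90 min incubation of compound, enzyme and substrate at room temperature | Control set: no-enzyme wells high, enzyme-with-substrate wells low | Read-out: % inhibition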
TPT1 inhibitor: C. albicans TPT1 enzyme inhibition; recombinant caTPT1, FP RNA substrate dephosphorylation; inhibition, % at 5 µM; 0.81% of 300,000 active; AID 1962;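 active = inhibition above the mean of all tested compounds plus 3 SD, set per screening campaign, cut at about 24% in these data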
Rpn11 block: blocks the human proteasome subunit Rpn11; human 26S proteasome, Ub4-pepOG fluorescence polarization; 20S core pre-blocked with epoxomicin; inhibition, % at 20 µM; O00487; 0.59% of 360,000 active;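 active = inhibition at 20 µM, scaled to each plate's controls, above about 33%, limit read from the data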
PP1 inh confirm: confirmation of human PP1 phosphatase inhibitors. shares compounds with PP1 counter. inhibition, % at 6.7 µM. 52% of 1,900 active. purified PP1alpha, OMFP substrate fluorescence. AID 2358;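 active = mean PP1 inhibition above a set limit taken from the earlier primary screen, cut at about 15% in these data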
PP5 inh counter: inhibits human PP5 phosphatase in PP1 counter-screen | shares compounds with PP1 counter | purified PP5c, OMFP fluorescence | inhibition, % at 6.7 µM | 4% of 1,900 active | AID 2360;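 active = mean PP5 inhibition over triplicate wells above about 9.5% taken from the earlier PP1 screen, limit read from the data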
Rpn11 inh conf: confirmation of human proteasome Rpn11 inhibitors. shares compounds with Rpn11 block. inhibition, % at 20 µM. 29% of 1,900 active. AID 602318. purified human 26S proteasome, Ub4-pepOG fluorescence polarization; proteasome pretreated with epoxomicin
MMP-2 counter: MMP-2 (human) inhibition counter-screen; shares compounds with Rpn11 block; recombinant MMP-2, FRET peptide cleavage fluorescence; inhibition, % at 20 µM; 4% of 1,900 active; AID 602330;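 note: human MMP-2 activated beforehand with APMA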
Thrombin FP: counter-screen for RPN11 inhibitors: inhibition of bovine thrombin; shares compounds with Rpn11 block; bovine thrombin cleavage of Ub4-pepOG, fluorescence polarization; inhibition, % at 20 µM; 13% of 1,900 active; AID 602333;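 active = mean inhibition at least 40% at 20 µM, or signal 3 deviations below plate average, so some actives read negative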
NadD inh conf: NadD (S. aureus) inhibition, single concentration confirmation; inhibition, % at 20 µM; 13% of 2,000 active; AID 624309; purified S. aureus NadD, colorimetric enzyme assay; shares compounds with NadD inh; in the data active = inhibition mostly above about 42%, no sharp cut-off; inactive = mostly below about 42%
Hits are given with their value; n = inactive; x = no result shown. Cut-off read from the data, not from the text of the source, unless noted: active = inhibition above about 40%; inactive = the rest.

SMILES | NadD inh | HNF4A DNA FP | PP1 counter | CSN inh | TPT1 inhibitor | Rpn11 block | PP1 inh confirm | PP5 inh counter | Rpn11 inh conf | MMP-2 counter | Thrombin FP | NadD inh conf
N#C/C(=C/c1cn(-c2ccccc2)nc1-c1cccc(OCc2ccccc2)c1)C(=O)NCCCn1ccnc1 | 40.8 | n | 21.3 | n | n | n | n | n | x | x | x | n
COc1ccccc1Cc1c(-c2ccccc2)nc2ccc(Br)cn12 | n | n | x | n | x | x | x | x | x | x | x | x
CCOC(=O)C1=C(C)NC(SCC(=O)OC)=C(C#N)C1c1ccc(C(=O)OC)cc1 (centres undefined) | n | n | n | n | n | n | x | x | x | x | x | x
CCN(Cc1ccccc1)S(=O)(=O)c1ccc(C(=O)Nc2nnc(-c3ccccc3OC)o2)cc1 | 54.4 | n | 30.3 | n | n | n | 30.0 | n | x | x | x | 25.5
Cn1cnc(S(=O)(=O)N2CCCCC2c2cc(C(=O)Nc3cccc(C#N)c3)no2)c1 (centres undefined) | n | n | x | n | x | n | x | x | x | x | x | x
CCc1nc2ccc(C(=O)NCCN3CCNC3=O)cn2c1N(CC)CCOC | n | n | x | n | x | n | x | x | x | x | x | x
CCC(=O)NC(c1cccs1)c1cc(Cl)c2ccccc2c1O (centres undefined) | n | n | n | n | x | n | x | x | x | x | x | x
Oc1c(Br)cc(Br)c2cccnc12 | n | n | x | n | x | n | x | x | x | x | x | x
CCOC(=O)C1(Cc2cccc(Cl)c2)CCCN(C(=O)c2cc(C(C)C)nn2C)C1 (centres undefined) | n | n | n | n | n | n | x | x | x | x | x | x
CCCOc1cccc(C2C(C(=O)c3ccc(C)o3)=C(O)C(=O)N2c2nc(C)c(C(C)=O)s2)c1 (centres undefined) | n | n | 24.9 | n | n | 50.1 | 32.0 | n | n | n | n | x
Cc1cccc(NC(=O)Nc2cccnc2)c1C | n | n | x | n | x | n | x | x | x | x | x | x
CCCC(=O)NC(c1cccs1)c1cc([N+](=O)[O-])c2cccnc2c1O (centres undefined) | n | n | 17.6 | n | n | 46.6 | 16.1 | n | 66.0 | n | n | x
C=CCNC(=O)c1ccc(Cn2c(=S)[nH]c3cc4c(cc3c2=O)OCO4)cc1 | n | n | 25.1 | 55.9 | n | 148.1 | n | n | 154.1 | 40.6 | n | x
Cc1ccc(C)c(N2CCN(C(=O)c3ccc4nc(-c5ccco5)c(-c5ccco5)nc4c3)CC2)c1 | 63.7 | n | 19.4 | n | n | n | n | n | x | x | x | n
COc1ccc(C2=CC3=C(Br)C(=O)C(C)(O)C(=O)C3=CO2)cc1 (centres undefined) | n | n | n | n | n | n | x | x | x | x | x | x
O=C(O)c1ccc(/C=C2\SC(=S)N(Nc3ccccc3)C2=O)cc1 | n | n | n | n | n | n | x | x | x | x | x | x
O=C(Nc1ccc(N2CCCC2)cc1)c1cc2ccccc2o1 | n | n | 32.7 | n | n | 69.0 | n | n | n | n | n | x
S=c1[nH]nc(-c2cc(-c3ccccc3)n[nH]2)n1/N=C/c1c(Cl)cccc1Cl | n | n | 18.3 | 45.8 | n | 47.2 | 27.3 | n | 87.2 | 44.5 | 52.4 | x
O=C(O)c1ccc(N=Nc2c(O)ccc3ncccc23)cc1 | n | n | 21.0 | n | n | 47.0 | n | n | n | n | n | x
COc1ccc(-c2csc(NC(=O)c3ccccc3F)n2)cc1 | n | n | n | n | n | n | x | x | x | x | x | x
CCN(CC)S(=O)(=O)c1ccc(C(=O)Nc2nnc(NC(=S)Nc3ccccc3)s2)cc1 | 47.2 | n | 42.7 | n | n | n | 28.9 | n | x | x | x | n
CC(C)c1onc(C(=O)Nc2ccc3c(c2)OCO3)c1[N+](=O)[O-] | n | n | n | n | n | n | x | x | x | x | x | x
Cn1c(=O)c2cc(NC(=O)NCc3ccccc3)ccc2n1C/C=C/c1ccccc1 | n | n | x | n | x | n | x | x | x | x | x | x
O=C(COc1ccc(-c2nnco2)cc1)Nc1c(Cl)cccc1C(F)(F)F | n | n | n | n | n | n | x | x | x | x | x | x
O=[N+]([O-])c1ccc(N2CCN(S(=O)(=O)c3ccc(Cl)cc3)CC2)cc1NCc1cccnc1 | 31.9 | n | 19.4 | n | n | n | 16.0 | n | x | x | x | n
SMILES | NadD inh | HNF4A DNA FP | PP1 counter | CSN inh | TPT1 inhibitor | Rpn11 block | PP1 inh confirm | PP5 inh counter | Rpn11 inh conf | MMP-2 counter | Thrombin FP | NadD inh conf
O=C(CCN1C(=O)S/C(=C\c2ccccc2)C1=O)Nc1ccc(S(=O)(=O)Nc2nccs2)cc1 | n | n | n | n | n | n | x | x | x | x | x | x
COc1ccc(COc2cc(-c3cccc(OC)c3)nc3ccc(NC(=O)c4ccc(N(C)C)cc4)cc23)cc1 | n | n | n | n | n | n | x | x | x | x | x | x
O=C(Nc1ccc2oc(-c3cccc4ccccc34)nc2c1)c1ncn[nH]1 | 26.8 | n | 25.6 | n | n | n | n | n | x | x | x | n
O=C(COc1ccccc1[N+](=O)[O-])Nc1ccc(NC(=O)c2cc3ccccc3o2)cc1 | n | n | n | n | n | n | x | x | x | x | x | x
N#Cc1c(-c2ccccc2)c(-c2ccccc2)nn(CC(=O)NNC(=O)Nc2ccc(Cl)c(Cl)c2)c1=O | 51.3 | n | 23.1 | n | n | n | n | n | x | x | x | n
COCCN(CC1CCCN(C2Cc3ccccc3C2)C1)C(=O)CCC(N)=O (centres undefined) | n | n | n | n | n | n | x | x | x | x | x | x
Cc1ccccc1C1C(C#N)=C2N=C(N)c3c(sc4c3CCCCC4)N2C2=C1C(=O)CCC2 (centres undefined) | 42.9 | n | 25.4 | n | n | n | 18.2 | n | x | x | x | n
CC(C)C(=O)NC(c1ccccc1)c1cc([N+](=O)[O-])c2cccnc2c1O (centres undefined) | n | n | 29.2 | n | n | 44.8 | n | 11.1 | 47.2 | 42.7 | n | x
NS(=O)(=O)c1ccc(N=Nc2ccc(O)c3ncccc23)cc1 | n | n | 51.4 | n | n | 86.4 | 36.8 | n | 69.7 | 54.6 | n | x
C#CCOCCOCCOCCNc1nc(N2CCN(C(=O)CCCCCCCCCCNC(=O)Cn3cc(CCCCCN)nn3)CC2)nc(N2CCN(C(=O)CCCCCCCCCCNC(=O)[C@@H](CCSC)n3cc(CCO)nn3)CC2)n1 | n | n | 35.5 | n | n | 41.5 | 41.2 | n | n | n | n | x
Cc1ccc(S(=O)(=O)Nc2cccc(-c3ccc(N4CCCCCC4)nn3)c2)cc1 | 33.8 | n | 18.4 | n | n | n | n | n | x | x | x | n

Bioassay records: PubChem, several laboratories
